A selection: hits, their analogues and other compounds. The true share with any hit is near 5.3%.
Calb FLC: C. albicans growth inhibition with fluconazole, primary screen, CaCi-2 strain, Alamar Blue fluorescence; growth inhibition, % (test concentration not listed); C. albicans CaCi-2 (fluconazole-resistant clinical isolate) + fluconazole, 48 h; AID 1979, 2009; 300,000 tested, 0.57% active;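 active means growth inhibition above about 58% in most replicates, limit read from the data, passing the limit was not always enough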;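 further: all wells also contain fluconazole at 8 µg/ml as a sub-toxic cotreatment; 0% = median of DMSO wells and 100% = median of geldanamycin control wells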
NALP3 yeast inh: NALP3 inflammasome inhibitors in reconstituted yeast, primary screen, luminescence, uHTS; Yeast reconstituted NLRP3/ASC/caspase-1, beta-gal luminescence, 24 h; inhibition, % at 10 µM; 330,000 tested, 0.39% active;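 active means inhibition of 50% or more; inactive means inhibition below 50%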;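 further: plate controls were induced DMSO wells for no effect and uninduced yeast grown without galactose for full effect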
Mdm2 MdmX PPI: inhibitors of human Mdm2-MdmX association, primary screen, cell-based, luminescence, split luciferase, SaOS-2, uHTS; SaOS-2 split-luciferase Mdm2/MdmX complementation; inhibition, % at 8 µM; 330,000 tested, 3% active; AID 485346, 2010;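 active means inhibition of at least 50% at 8 µM in the primary screen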
Beta cell apopt: inhibitors of cytokine-induced beta cell apoptosis, primary screen, luminescence; INS-1E cytokine-induced death, ATP luminescence, 48 h; percent of positive-control rescue, neutral wells zero; protection from apoptosis, % (concentration not given with the values); 300,000 tested, 0.8% active;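 active means Every replicate reaches about 75%, or at least half do and their mean reaches it too, limit read from the data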;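 further: 0% = cytokine-treated negative control wells and 100% = positive control rescue; higher means more ATP so stronger rescue from cytokine killing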
T cruzi inh: inhibitors of intracellular T. cruzi growth, primary screen, luminescence, NIH3T3 host cells; T. cruzi beta-gal in NIH3T3, 90 h; inhibition, % (concentration not given with the values); 300,000 tested, 1.4% active; AID 1885, 2009;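 active means mean inhibition across valid replicates above about 55%, limit read from the data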;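 further: signal also drops with host cell toxicity which is not excluded here; 0% = plate median of DMSO wells and 100% = zero luminescence signal; higher percent means less beta-gal luminescence so fewer parasites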
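System: mouse NIH/3T3 fibroblasts infected with β-gal-expressing T. cruzi Tulahuen C4 / Input: NIH/3T3 cells, 5,000 per well / Buffer or medium: Low-serum DMEM with 2% FBS / Probe or stimulus: 5000 reporter trypomastigotes per well / Schedule: ≥90 h infection period, 3 h prior cell attachment / Measured by: GalScreen luminescence, 60 min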
CSC inhib: cancer stem cell viability inhibitors, primary screen, luminescence | cancer stem cell-like cells viability | inhibition, % at 7.5 µM | 300,000 tested, 1.1% active; in the data active means inhibition above about 75%; tested in HMLE shEcad cells
* hit, by the source's call; ? = inconclusive; · = no result given.

SMILES	Calb FLC	NALP3 yeast inh	Mdm2 MdmX PPI	Beta cell apopt	T cruzi inh	CSC inhib
O=C(O)CC(c1ccccc1)n1cccc1 (configuration not stated)	2	13	-12	-7	-1	-6
Cc1cccn2c(=O)c3cc(C(=O)N4CCCCC4)sc3nc12	-1	31	3	6	7	-13
C=CCOc1ccc(/C=C2\SC(N)=NC2=O)cc1OC	8	10	14	·	-5	4
Cc1ccc2c(c1)N(CC(=O)N1CCCCC1c1cccnc1)C(=O)CO2 (configuration not stated)	-15	11	-6	-3	61*	3
O=C(N/N=C/c1ccc([N+](=O)[O-])s1)C(O)c1ccccc1 (configuration not stated)	54	6	42	94*	77*	3
CCOC(=O)c1c(NC(=O)N/N=C/c2ccccc2OCC)sc(C(C)=O)c1C	1	·	·	·	68*	·
CCC(C)OC(=O)C[N+](C)(C)CCOC1CC2CCC1(C)C2(C)C (configuration not stated)	87*	4	21	19	64*	30
COc1ccc(-c2cc([C@H]3[C@@H]4C=CCC[C@@]4(C)C(=O)N3Cc3ccccc3)ccc2F)cc1	-10	10	1	-3	9	122*
Cc1cc(C)c(C#N)c(N2CCN(Cc3ccccc3)CC2)n1	-34	5	-4	·	11	·
O=C(CCCOc1ccccc1)Nc1nc2ccccc2[nH]1	-6	-3	-60	-5	-16	11
COc1ccccc1N1C(=O)S/C(=C\c2cc(C)n(C)c2C)C1=O	-26	10	-46	8	-6	-4
O=C(NCCSc1ccccc1)c1ccc(Br)cc1	-4	45	-180	-1	1	·
CCn1ncc(Br)c1C(=O)Nc1ncc(C)s1	-10	21	3	-1	7	·
Cc1ccc(N2NC(C)(c3cccs3)NC2=S)cc1 (configuration not stated)	105*	23	-90	-3	1	-2
O=C1C2CCCN2C(c2ccccc2)N1c1ccc(Cl)cc1 (configuration not stated)	-17	26	7	-5	-7	2
O=S(=O)(Nc1ccc(O)c(Sc2nc3ccccc3s2)c1)c1cccc2ccccc12	72	-4	17	-8	-9	81*
COc1ccc(C(C(=O)NC2CCCCC2)N(C(=O)CCl)c2cccc(Cl)c2)cc1 (configuration not stated)	-7	·	·	99*	8	109*
COCCNc1nc2c(c(=O)n(C)c(=O)n2C)n1Cc1cccc(C(F)(F)F)c1	-2	25	7	87*	18	·
Cc1occc1C(=O)N=Nc1c(O)[nH]c2ccc(Br)cc12	-11	17	-116	2	9	1
CC(C)(C)NC(=O)C(c1c[nH]c2ccccc12)N(C(=O)Cn1nnc(-c2ccc(Cl)cc2)n1)c1ccccc1F (configuration not stated)	0	5	37	10	55*	33
COc1ccc2c(CC(=O)N(C)CC3COc4ccccc4O3)coc2c1 (configuration not stated)	5	21	-4	-2	8	-6
O=C(Nc1ccncc1)Nc1cc(Cl)ccc1Cl	43	16	20	9	57*	9
C=CCOc1ccccc1/C=N/NC(=O)c1ccc(Cl)cc1Cl	?	0	-12	1	-4	-14
COc1cccc(Cn2c(NCc3ccco3)nc3c2c(=O)n(C)c(=O)n3C)c1	-2	-8	12	95*	38	0
O=C1C=C(NCc2ccccc2)c2ccccc2C1=O	99*	·	·	·	39	·
SMILES	Calb FLC	NALP3 yeast inh	Mdm2 MdmX PPI	Beta cell apopt	T cruzi inh	CSC inhib
CCOC(=O)c1sc(N)c(C(=O)OCC)c1C	0	44	3	-1	7	-10
Cc1cc(N2CCCC2=O)cc(C)c1S(=O)(=O)NCCOc1ccc(C(C)(C)C)cc1	18	1	21	109*	14	7
O=C(C1CCCN(Cc2ccncc2)C1)N1CCc2ccccc2C1 (configuration not stated)	0	8	9	1	15	-35
NS(=O)(=O)c1cccc(NC(=O)c2cc3ccccc3o2)c1	?	10	24	-2	0	-6
CCC1C(=O)C(C)(C)C(=O)OC1c1ccc([N+](=O)[O-])cc1 (configuration not stated)	-10	·	·	7	-20	-5
N#Cc1nc(COc2ccccc2)oc1N1CCN(Cc2ccccc2)CC1	6	1	-4	1	41	23
CC(C)(C)OC(=O)NCCCCc1cn(CC(=O)N2CCN(C(=O)OC(C)(C)C)CC2)nn1	-8	8	-12	-2	-25	-4
CCOC(=O)c1cc2c(=O)n3ccccc3nc2n(C(C)C)c1=NC(=O)c1c(-c2ccccc2Cl)noc1C	-6	1	-16	-7	63*	46
Cc1cccc(-c2cc3c(N=O)c4ccccc4c-3n[nH]2)c1	-25	13	-32	26	62*	·
Cc1ccc(-n2c(Cc3ccccc3)n[nH]c2=S)c(C)c1	72*	34	-1	-7	-6	7
O=C1CCc2ccccc2N1	-1	-1	-15	0	-4	-15
CCOC(=O)N1CCC(N2CCCC(C(=O)c3ccc4cc(OC)ccc4c3)C2)CC1 (configuration not stated)	·	29	5	-1	56*	23
Cc1nc2ccccc2cc1OCc1ccccc1	107*	29	9	43	-12	-6
CCSc1ncc(/C=N/Nc2ccccc2)n1C	-25	35	0	-9	40	-3
CCN(CC)C(=O)c1cc([N+](=O)[O-])cc2c1-c1ccc([N+](=O)[O-])cc1C2=C(C#N)C#N	12	11	25	89*	3	40
O=C(Nc1cccc(F)c1)c1ccc2ncsc2c1	111*	32	-65	·	-9	·
Oc1ccccc1CNc1cccc2cccnc12	-2	14	10	13	7	38
CN1CCc2c(sc3c2C(=O)NC(c2cn(Cc4ccccc4)c4ccccc24)N3)C1 (configuration not stated)	-1	39	18	-9	21	71
COc1ccc(C2CC(=O)C3=C(C2)Nc2ncnn2C3c2ccccc2C)c(OC)c1 (configuration not stated)	6	4	-2	-11	61*	·
N#Cc1c(Nc2ccccc2)sc(C(=O)c2ccc(F)cc2)c1N	10	13	-20	91*	4	42
COC(=O)Nc1nnc(SCc2ccc(C)cc2)s1	6	4	-3	0	5	32
